Assay results taken from ChEMBL document CHEMBL4266007, “Synthesis and Biological Evaluation of an Indazole-Based Selective Protein Arginine Deiminase 4 (PAD4) Inhibitor” (ACS Med Chem Lett, 2018).
Each block holds one compound with its values, some of them ahead of it. Activity calls are given as the source filed them. The calls are words filed in the database; no cut-off is given here.

Experiments:
[1] = species: Homo sapiens; experiment: Ratio of Kinact/Ki for PAD4 (unknown origin) to Kinact/Ki for PAD2 (unknown origin)
[2] = species: Homo sapiens; experiment: Ratio of Kinact/Ki for PAD4 (unknown origin) to Kinact/Ki for PAD1 (unknown origin)
[3] = species: Homo sapiens; experiment: Ratio of Kinact/Ki for PAD4 (unknown origin) to Kinact/Ki for PAD3 (unknown origin)
[4] = biological target: T1, Protein-arginine deiminase type-4 (Homo sapiens, UniProt Q9UM07); experiment: Inhibition of PAD4 (unknown origin) preincubated for 15 mins followed by BAEE addition measured after 15 mins by spectrophotometric method
T1 sequence (Q9UM07 whole entry): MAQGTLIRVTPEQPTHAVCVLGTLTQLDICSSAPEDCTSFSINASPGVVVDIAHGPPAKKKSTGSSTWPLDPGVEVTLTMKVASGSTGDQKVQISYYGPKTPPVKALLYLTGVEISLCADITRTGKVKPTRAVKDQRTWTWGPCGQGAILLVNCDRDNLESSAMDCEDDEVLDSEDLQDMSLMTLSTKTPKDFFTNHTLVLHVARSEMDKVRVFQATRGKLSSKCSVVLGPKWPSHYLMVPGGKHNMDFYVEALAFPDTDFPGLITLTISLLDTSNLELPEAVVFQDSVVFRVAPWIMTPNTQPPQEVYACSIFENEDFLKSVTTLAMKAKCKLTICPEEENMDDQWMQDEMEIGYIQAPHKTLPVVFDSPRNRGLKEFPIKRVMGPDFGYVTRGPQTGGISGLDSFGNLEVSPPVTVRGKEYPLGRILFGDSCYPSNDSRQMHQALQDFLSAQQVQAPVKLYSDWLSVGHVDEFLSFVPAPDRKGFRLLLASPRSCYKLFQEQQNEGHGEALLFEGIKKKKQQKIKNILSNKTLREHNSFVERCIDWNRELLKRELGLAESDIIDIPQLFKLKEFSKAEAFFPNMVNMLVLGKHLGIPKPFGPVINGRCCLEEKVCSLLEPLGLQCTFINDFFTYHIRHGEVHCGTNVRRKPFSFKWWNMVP

[5] = biological target: T1, Protein-arginine deiminase type-4; experiment: Inhibition of PAD4 in human HL60 cells assessed as reduction in A23187-induced citrullinated H4 level at 5 to 10 uM preincubated for 15 mins followed by A23187 addition measured after 15 mins by Western blot analysis; format: cell-based
How it was run: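 HL-60 cells differentiated into mature granulocytes, which express PAD4, then stimulated with a calcium ionophore to trigger histone H4 citrullination. Cell lysates were analysed by Western blot using an anti-citrulline histone H4 antibody.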

[6] = species: Homo sapiens; experiment: Ratio of Kinact/Ki for PAD2 (unknown origin) to Kinact/Ki for PAD3 (unknown origin)
[7] = species: Homo sapiens; experiment: Ratio of Kinact/Ki for PAD2 (unknown origin) to Kinact/Ki for PAD4 (unknown origin)
[8] = species: Homo sapiens; experiment: Ratio of Kinact/Ki for PAD2 (unknown origin) to Kinact/Ki for PAD1 (unknown origin)
[9] = species: Homo sapiens; experiment: Ratio of Kinact/Ki for PAD1 (unknown origin) to Kinact/Ki for PAD4 (unknown origin)
[10] = species: Homo sapiens; experiment: Ratio of Kinact/Ki for PAD1 (unknown origin) to Kinact/Ki for PAD3 (unknown origin)
[11] = species: Homo sapiens; experiment: Ratio of Kinact/Ki for PAD1 (unknown origin) to Kinact/Ki for PAD2 (unknown origin)
[12] = species: Homo sapiens; experiment: Ratio of Kinact/Ki for PAD3 (unknown origin) to Kinact/Ki for PAD2 (unknown origin)
[13] = species: Homo sapiens; experiment: Ratio of Kinact/Ki for PAD3 (unknown origin) to Kinact/Ki for PAD4 (unknown origin)
[14] = species: Homo sapiens; experiment: Ratio of Kinact/Ki for PAD3 (unknown origin) to Kinact/Ki for PAD1 (unknown origin)

Ratio [1]: 72
Ratio [2]: 3300
Ratio [3]: 7.5
SMILES: N=C(CCl)NCCCc1nn(CC2CCCC2)c2cc(Cl)cc(Cl)c12

SMILES: Cn1cc(CCCNC(=N)CCl)c2ccccc21
IC50 [4]: 190 µM

inhibition [5]: Active
Ratio [1]: 58
Ratio [2]: 2700
Ratio [3]: 11
SMILES: N=C(CCl)NCCCc1nn(CC2CCCC2)c2cc(Cl)c(Cl)c(Cl)c12

Ratio [6]: > 5
Ratio [7]: > 5
Ratio [8]: > 5
SMILES: CCN1Cc2ccc(C(=O)N[C@@H](CCCNC(=N)CF)c3nc4c(OC)cccc4n3C)cc2C1=O

inhibition [5]: Active
SMILES: N=C(CCl)NCCC[C@H](NC(=O)c1ccccc1)C(N)=O

Ratio [3]: 1.3
SMILES: N=C(CCl)NCCCc1nn(CC2CCCC2)c2cccc(Cl)c12

Ratio [3]: 2
SMILES: N=C(CCl)NCCCc1nn(CC2CCCC2)c2cc(Cl)ccc12

Ratio [9]: > 3
Ratio [10]: > 3
Ratio [11]: > 3
SMILES: CC(C)(C)n1nnc([C@H](CCCNC(=N)CCl)NC(=O)c2cccc(C(=O)O)c2)n1

Ratio [12]: > 10
Ratio [13]: > 10
Ratio [14]: > 10
SMILES: N=C(CCl)NCCCC1NC(=O)N(Cc2ccc(-c3ccccc3Cl)cc2)C1=O (racemic)

Ratio [3]: 1.6
SMILES: N=C(CCl)NCCCc1nn(CC2CCCC2)c2ccc(Cl)cc12
